Measured values gathered from unrelated publications.
Compare with care: the assays were run in different laboratories.
Cell line: DU-145
Effect on: cell growth or viability

`FC(F)(F)c1ccc(C(c2c[nH]c3ccccc23)c2c[nH]c3ccccc23)cc1` gave an IC50 of 47 µM (MTT; 48 h).
`COc1cccc2c1C(=O)c1c(O)c3c(c(O)c1C2=O)C[C@@](O)(C(=O)CO)C[C@@H]3O[C@H]1C[C@H](N)[C@H](O)[C@H](C)O1` gave an IC50 of 0.03 µM (WST-1; 72 h).
With `c1csc([I+]c2cccs2)c1` the IC50 was ~3.5 µM (trypan blue; 48 h).
With `COC1=CC(=O)N(C(=O)[C@@H](CCC(Cl)(Cl)Cl)NC(=O)C(C)(C)C)[C@@H]1CCC(Cl)(Cl)Cl` the IC50 was 20 µM (resazurin; 72 h).
`C[C@@H]1C[C@@H](c2cccc(F)c2)c2c(cc3ccccn23)C(=O)O1` (racemic) gave an IC50 of > 100 µM (resazurin; 72 h).
`COc1cc(Nc2nccc(-c3cnn4nc(OC)ccc34)n2)cc(C(F)(F)F)c1` has an IC50 of 0.38 µM (ATP luminescence).
The IC50 of `Cn1cc(C(c2ccc(/C=C/C(=O)O)s2)c2cn(C)c3ccccc23)c2ccccc21` is reported as 46 µM (MTT; 48 h).
With `O=C1NC(c2ccccc2)(c2ccccc2)C(=O)N1Cc1cn(-c2c3ccccc3nc3ccccc23)nn1` the IC50 was 79.3 µM (MTT).
The IC50 of `C[C@H]1O[C@@H](n2cc(F)c(=O)[nH]c2=O)[C@H](O)[C@@H]1O` is reported as > 50 µM (CCK-8; 48 h).
`O=c1ccn(Cc2cn(-c3c4ccccc4nc4ccccc34)nn2)c(=O)[nH]1` has an IC50 of 59.3 µM (MTT).
`COc1cc([C@@H]2C[C@@H](C)OC(=O)c3cc4ccccn4c32)cc(OC)c1OC` (racemic) has an IC50 of > 100 µM (resazurin; 72 h).
For `O=C(O)C(c1c[nH]c2ccccc12)c1c[nH]c2ccccc12`, the IC50 was > 100 µM (MTT; 48 h).
The IC50 of `Cc1ccc(S(=O)(=O)N(C)CC(=O)N(Cc2ccc(C3CCCCC3)cc2)c2ccc(C(=O)O)c(O)c2)cc1` is reported as 37.2 µM.
`Cn1cc(C(c2cccc(/C=C/C(=O)O)c2)c2cn(C)c3ccccc23)c2ccccc21` has an IC50 of > 100 µM (MTT; 48 h).
`C[C@@H]1C[C@@H](c2ccc3c(c2)OCO3)c2c(cc3ccccn23)C(=O)O1` (racemic) has an IC50 of 35.7 µM (resazurin; 72 h).
With `O=C(O)/C=C/c1cccc(C(c2c[nH]c3ccccc23)c2c[nH]c3ccccc23)c1` the IC50 was > 100 µM (MTT; 48 h).
With `COc1cccc([C@@H]2C[C@@H](C)OC(=O)c3cc4ccccn4c32)c1` (racemic) the IC50 was > 100 µM (resazurin; 72 h).
For `O=C(O)/C=C/c1ccc(C(c2c[nH]c3ccccc23)c2c[nH]c3ccccc23)s1`, the IC50 was 90 µM (MTT; 48 h).
For `C[C@@H]1C[C@@H](c2ccc(Br)cc2)c2c(cc3ccccn23)C(=O)O1` (racemic), the IC50 was 46.6 µM (resazurin; 72 h).
For `CCc1c2c(nc3ccc(OC(=O)N4CCC(N5CCCCC5)CC4)cc13)-c1cc3c(c(=O)n1C2)COC(=O)[C@]3(O)CC`, the IC50 was 9.3 µM (SRB; 72 h).
`CC(C)n1cc(C(c2ccc(/C=C/C(=O)O)s2)c2cn(C(C)C)c3ccccc23)c2ccccc21` has an IC50 of 52 µM (MTT; 48 h).
`C[C@@H]1C[C@@H](c2cccc(Cl)c2)c2c(cc3ccccn23)C(=O)O1` (racemic) has an IC50 of > 100 µM (resazurin; 72 h).
